This assay deals with T1, Endothelin-1 receptor (Sus scrofa, UniProt Q29010).
T1 sequence (Q29010 whole entry): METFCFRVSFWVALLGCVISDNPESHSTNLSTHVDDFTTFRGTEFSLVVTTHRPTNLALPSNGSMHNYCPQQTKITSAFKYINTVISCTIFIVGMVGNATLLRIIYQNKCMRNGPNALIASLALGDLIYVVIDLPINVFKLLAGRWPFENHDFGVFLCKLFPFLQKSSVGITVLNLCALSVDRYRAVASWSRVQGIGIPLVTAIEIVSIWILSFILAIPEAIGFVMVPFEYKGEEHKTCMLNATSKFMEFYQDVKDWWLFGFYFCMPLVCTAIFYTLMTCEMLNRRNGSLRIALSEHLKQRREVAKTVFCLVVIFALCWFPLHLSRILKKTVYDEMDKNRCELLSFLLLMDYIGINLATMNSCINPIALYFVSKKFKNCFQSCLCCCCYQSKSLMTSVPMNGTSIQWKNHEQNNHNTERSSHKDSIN
Put plainly: Tested for the competitive binding versus [125I]- ET-1 determined in porcine cardiac ventricular membrane for Endothelin A receptor. A digest of the protocol:
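Membranes (porcine cardiac ventricle at 12 μg/mL for ETA; bovine cerebrum at 150 μg/mL for ETB) in pH 7.2 Tris/EGTA/Mg acetate/0.1% BSA buffer with protease inhibitors. Incubated with 100 pM [125I]ET-1 and varied compound for 1 h at 25 °C, then filtered and counted by gamma counter. IC50 given as mean ± SEM of ≥3 determinations.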

1 molecule from BindingDB's records for doi:10.1021/jm00077a013 (Takeda Chemical Industries, 1994) can be followed below.

As usually defined, the IC50 is the point on the concentration scale where inhibition reaches its midpoint. Read a high IC50 as weaker potency.

In turn, `CC[C@H](C)[C@H](NC(=O)[C@H](CC1CCCCC1)NC(=O)[C@@H](NC(=O)[C@H](CC(C)C)NC(=O)[C@H](Cc1c[nH]cn1)NC(=O)[C@@H]1CSSC[C@H](N)C(=O)N[C@@H](CO)C(=O)N[C@H]2CSSC[C@H](NC(=O)[C@H](CCC(=O)O)NC(=O)[C@H](CCCCN)NC(=O)[C@H](CC(=O)O)NC(=O)[C@H](CCSC)NC(=O)[C@H](CC(C)C)NC(=O)[C@H](CO)NC(=O)[C@H](CO)NC2=O)C(=O)N[C@@H](C(C)C)C(=O)N[C@@H](Cc2ccc(O)cc2)C(=O)N[C@@H](Cc2ccccc2)C(=O)N1)[C@@H](C)O)C(=O)N[C@@H](Cc1c[nH]c2ccccc12)C(=O)O` displayed an IC50 of 0.7 nM.
